Activity calls are given as the source filed them. The rule behind the calls is not given here.
Experiments:
[1] = Inhibition of recombinant human thrombin K169A mutant expressed in BHK cells using S2238 as substrate after overnight incubation at 25 degC
Method in brief: (§1)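 BHK-expressed, HPC4 immunoaffinity-purified thrombins, activated from prothrombin form. Active-site concentration from amidolysis and antithrombin titration. Enzyme (1.5−7.5 nM final) incubated overnight at 25 °C with inhibitor in Tris pH 7.4 buffer in coated cuvettes. Residual activity from S2238 initial rate at A405, using at least 9−10 points. Logistic fit gives IC50. Ratio is mutant IC50 over wild-type IC50.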

[2] = species on record: Homo sapiens; assay: Selectivity ratio of IC50 for recombinant human thrombin K236A mutant to IC50 for wild type recombinant human thrombin; method in brief: as §1
[3] = Inhibition of recombinant human thrombin R173A mutant expressed in BHK cells using S2238 as substrate after overnight incubation at 25 degC; method in brief: as §1
[4] = (§2) Binding affinity to human plasma alpha-thrombin exosite-2 using spectrozyme TH as substrate after overnight incubation at 25 degC by spectrophotometric analysis in presence of 12.8 uM unfractionated heparin; type: cell-free
[5] = species on record: Homo sapiens; assay: as §2; type: cell-free
[6] = (§3) Binding affinity to human plasma alpha-thrombin exosite-1 using spectrozyme TH as substrate after overnight incubation at 25 degC by spectrophotometric analysis in presence of 15 nM hirugen peptide; type: cell-free
[7] = species on record: Homo sapiens; assay: as §3; type: cell-free
[8] = (§4) Binding affinity to human plasma alpha-thrombin exosite-2 using spectrozyme TH as substrate after overnight incubation at 25 degC by spectrophotometric analysis in presence of 10 uM heparin octasaccharide; type: cell-free
[9] = species on record: Homo sapiens; assay: as §4; type: cell-free
[10] = (§5) Binding affinity to human plasma alpha-thrombin exosite-2 using spectrozyme TH as substrate after overnight incubation at 25 degC by spectrophotometric analysis in presence of 1 uM heparin octasaccharide; type: cell-free
[11] = species on record: Homo sapiens; assay: as §5; type: cell-free
[12] = species on record: Homo sapiens; assay: Uncompetitive inhibition of human plasma alpha-thrombin using spectrozyme TH as substrate assessed as decrease in enzyme Vmax at 9.9 uM after 2 hrs at 37 degC by Michaelis-Menten equation analysis relative to control; type: cell-free
Method in brief: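 5 nM plasma α-thrombin with fixed inhibitor, preincubated overnight at 25 °C or 2 h at 37 °C in 20 mM Tris-HCl pH 7.4, 100 mM NaCl, 2.5 mM CaCl2, 0.1% PEG8000. Initial Spectrozyme TH (2−80 μM) hydrolysis rate read at 405 nm with under 10% substrate consumption. Michaelis−Menten fit gives KM and VMAX; error ±1 SE.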

[13] = Inhibition of recombinant human thrombin R101A mutant expressed in BHK cells using S2238 as substrate after overnight incubation at 25 degC; method in brief: as §1
[14] = target: Coagulation factor X (Homo sapiens) (UniProt P00742); assay: Inhibition of human factor 10a at 365 uM
[15] = species on record: Homo sapiens; assay: Selectivity ratio of IC50 for human plasma alpha-thrombin to IC50 for wild type recombinant human thrombin
[16] = (§6) Binding affinity to human plasma alpha-thrombin exosite-2 using spectrozyme TH as substrate after overnight incubation at 25 degC by spectrophotometric analysis in presence of 25 uM unfractionated heparin; type: cell-free
[17] = species on record: Homo sapiens; assay: as §6; type: cell-free
[18] = Inhibition of recombinant human thrombin K235A mutant expressed in BHK cells using S2238 as substrate after overnight incubation at 25 degC; method in brief: as §1
[19] = tested on: Plasma; assay: Anticoagulant activity in human plasma assessed as increase in prothrombin time at 568 uM after 30 secs by fibrometric analysis relative to control; type: functional
Method in brief: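 Citrated human plasma, one-stage recalcification, fibrometer read-out. APTT: 90 μL plasma + 10 μL inhibitor or vehicle + prewarmed 0.2% ellagic acid, 4 min, then 25 mM CaCl2 (37 °C). PT: inhibitor + plasma 30 s at 37 °C, then prewarmed thromboplastin. Duplicates. Quadratic trend line fit gives concentration doubling clotting time versus vehicle blank.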

Chain of Coagulation factor X (Homo sapiens) (P00742 41-179 limits assumed): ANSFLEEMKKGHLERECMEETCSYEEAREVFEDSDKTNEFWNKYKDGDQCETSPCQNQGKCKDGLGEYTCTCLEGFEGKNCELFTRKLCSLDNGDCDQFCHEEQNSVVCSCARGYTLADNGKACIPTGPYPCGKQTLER
Chain of Coagulation factor X (Homo sapiens) (P00742 235-488 limits assumed): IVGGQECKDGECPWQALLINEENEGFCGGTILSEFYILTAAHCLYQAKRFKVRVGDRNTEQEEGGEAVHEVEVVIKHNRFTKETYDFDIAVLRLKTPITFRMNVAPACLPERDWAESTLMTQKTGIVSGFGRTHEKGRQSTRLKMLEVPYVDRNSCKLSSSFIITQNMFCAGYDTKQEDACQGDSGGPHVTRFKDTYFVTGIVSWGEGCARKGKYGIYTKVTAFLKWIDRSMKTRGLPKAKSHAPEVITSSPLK

IC50 [1]: 330 nM | pIC50 [1]: 6.48 | Ratio IC50 [2]: 1.5 | pIC50 [3]: 6.59 | IC50 [4]: 2100 nM | pIC50(app) [5]: 5.68 | IC50 [6]: 900 nM | pIC50(app) [7]: 6.04 | IC50 [8]: 1600 nM | pIC50(app) [9]: 5.78 | IC50 [10]: 1300 nM | pIC50(app) [11]: 5.87 | fold change (FC) [12]: 5.7 | IC50 [13]: 390 nM | pIC50 [13]: 6.41 | inhibition [14]: inactive | Ratio IC50 [15]: 2.5 | IC50 [16]: 3800 nM | pIC50(app) [17]: 5.42 | IC50 [18]: 270 nM | pIC50 [18]: 6.57
SMILES: CCOC(=O)c1c(C)oc2cc(OC)c(OCc3oc4cc(OC)c(OCc5oc6cc(OC)c(OS(=O)(=O)[O-])cc6c5C(=O)OCC)cc4c3C(=O)OCC)cc12.[Na+]
fold change (FC) [19]: 2
